Results reported in ChEMBL document CHEMBL1148613, “Synthesis and biological evaluation of novel phenylcarbazoles as potential anticancer agents” (J Med Chem, 2006).

Key:
CEM/C2 = experiment: Cytotoxicity against camptothecin-resistant human leukemic CEMC2 cell line; format: functional, cell-based
In short: (§1)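 Human leukemia cells (CEM, or topoisomerase I-deficient CEM/C2) grown at 37 °C, 5% CO2 in RPMI 1640 with 10% FBS, glucose, HEPES, pyruvate and antibiotics. 2 × 10^4 exponentially growing cells seeded with graded drug concentrations, 72 h at 37 °C. Tetrazolium dye (CellTiter 96 aqueous one-solution) added for a further 2 h, absorbance read at 492 nm; IC50 reported.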

[1] = Inhibitory activity against CDK1/Cyclin B from starfish oocytes; design: species or system Marthasterias glacialis; conditions: oocyte
In short: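 Starfish oocyte (M phase) CDK1/cyclin B, affinity-purified on p9CKShs1-sepharose. Buffer C (25 mM Mops pH 7.2, β-glycerophosphate, p-nitrophenyl phosphate, EGTA, 15 mM MgCl2, DTT, vanadate, phenyl phosphate), 1 mg/mL histone H1, 15 µM [γ-33P]ATP, 10 min at 30 °C. Read by P81 phosphocellulose binding, washing and scintillation counting; activity as percent of uninhibited control, DMSO controls.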

CCRF-CEM = experiment: Cytotoxicity against human leukemic CEM cell line; format: functional, cell-based; in short: as §1
[2] = biological target: Glycogen synthase kinase-3 (Homo sapiens, UniProt P49840+P49841); experiment: Inhibitory activity against GSK3 from porcine brain; design: species or system Sus scrofa; conditions: target entry is the homologue from another species
In short: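 GSK-3α/β purified from porcine brain on immobilized axin, diluted 1/100 in BSA/DTT. Buffer A (25 mM Tris-HCl pH 7.5, 10 mM MgCl2, EGTA, DTT, 50 µg/mL heparin), GS-1 peptide substrate (5 µL of 40 µM), 15 µM [γ-33P]ATP, 30 min at 30 °C. P81 phosphocellulose filters washed in dilute phosphoric acid and counted; activity relative to no-inhibitor control.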

[3] = biological target: Cyclin-dependent kinase 5/CDK5 activator 1 (Homo sapiens, UniProt Q00535); experiment: Inhibitory activity against CDK5/p25; format: protein-complex assay
In short: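 Recombinant mammalian CDK5 and p25, expressed in E. coli as GST fusions, glutathione-agarose purified and mixed in equal amounts. Assayed in buffer C pH 7.2 with 1 mg/mL histone H1 and 15 µM [γ-33P]ATP, 10 min at 30 °C. P81 filter binding and scintillation counting; activity as percent of maximal activity without inhibitor.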

Sequence of Cyclin-dependent kinase 5/CDK5 activator 1 (Q00535 whole entry, the tested form may be a part): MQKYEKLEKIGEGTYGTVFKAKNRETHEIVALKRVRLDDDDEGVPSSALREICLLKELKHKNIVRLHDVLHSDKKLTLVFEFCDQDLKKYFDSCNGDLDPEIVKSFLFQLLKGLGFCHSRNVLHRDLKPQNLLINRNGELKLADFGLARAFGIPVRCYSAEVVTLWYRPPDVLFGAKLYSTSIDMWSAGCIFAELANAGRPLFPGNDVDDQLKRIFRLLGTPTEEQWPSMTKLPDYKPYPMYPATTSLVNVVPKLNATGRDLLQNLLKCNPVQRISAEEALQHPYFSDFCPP
Sequence of Cyclin-dependent kinase 5/CDK5 activator 1 (Q15078 whole entry, further chain, the tested form may be a part): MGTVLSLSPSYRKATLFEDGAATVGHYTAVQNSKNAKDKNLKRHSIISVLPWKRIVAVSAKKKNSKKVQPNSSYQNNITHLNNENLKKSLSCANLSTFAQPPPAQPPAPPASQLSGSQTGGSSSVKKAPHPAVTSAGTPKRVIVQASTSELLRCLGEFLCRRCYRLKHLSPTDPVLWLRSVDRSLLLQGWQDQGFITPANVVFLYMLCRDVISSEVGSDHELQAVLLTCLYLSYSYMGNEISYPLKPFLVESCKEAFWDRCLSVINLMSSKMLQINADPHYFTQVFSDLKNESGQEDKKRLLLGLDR

SMILES | IC50 [2] [µM] | IC50 [3] [µM] | IC50 (CEM/C2) [µM] | IC50 [1] [µM] | IC50 (CCRF-CEM) [µM]
O=C1NC(=O)c2c1c1ccccc1c1[nH]c3ccc(O)cc3c21 | 0.46 | 0.25 | > 25 | 0.58 | > 25
O=C1c2c(c3c4ccccc4[nH]c3c3ccccc23)C(=O)N1CCc1c[nH]cn1 | – | > 10 | 2.92 | > 10 | 1.58
O=C1OC(=O)c2c1c1ccccc1c1[nH]c3ccccc3c21 | – | > 10 | > 50 | > 10 | > 25
O=C1c2c(c3c4cc(O)ccc4[nH]c3c3ccccc23)C(=O)N1C(CO)CO | – | > 10 | 4.96 | > 10 | 2.84
CN1C(=O)c2c(c3c4ccccc4[nH]c3c3ccccc23)C1=O | – | > 10 | > 100 | > 10 | > 100

The next lines start with results.

IC50 [2] [µM] | IC50 [3] [µM] | SMILES | IC50 (CEM/C2) [µM] | IC50 [1] [µM] | IC50 (CCRF-CEM) [µM]
– | > 10 | O=C1OC(=O)c2c1c1ccccc1c1[nH]c3ccc(O)cc3c21 | 32.3 | > 10 | 14.7
– | > 10 | O=C1c2c(c3c4ccccc4[nH]c3c3ccccc23)C(=O)N1C(CO)CO | 4.95 | > 10 | 3.71
– | > 10 | O=C1c2c(c3c4cc(O)ccc4[nH]c3c3ccccc23)C(=O)N1CCc1c[nH]cn1 | 1.9 | > 10 | 0.715
20 | 8.5 | O=C1NC(=O)c2c1c1ccccc1c1[nH]c3ccccc3c21 | > 100 | 80 | > 100
– | > 10 | CN(C)CCN1C(=O)c2c(c3c4ccccc4[nH]c3c3ccccc23)C1=O | 0.335 | > 10 | 0.11
– | > 10 | CN(C)CCN1C(=O)c2c(c3c4cc(O)ccc4[nH]c3c3ccccc23)C1=O | 0.0187 | > 10 | 0.0122
– | > 10 | CN1C(=O)c2c(c3c4cc(O)ccc4[nH]c3c3ccccc23)C1=O | 4.17 | > 10 | 1.64
